≈ marks a conversion by molar mass, not a printed value.
Columns and labels:
[1] = system: Pichia kudriavzevii; assay: Antifungal activity against Candida krusei ATCC 6258 after 24 hrs by microdilution method; type: functional; conditions: ATCC 6258, 24 h
Procedure, shortened: (§1)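 Yeasts held on Sabouraud dextrose agar. MIC by NCCLS M27-A broth microdilution in RPMI 1640 with L-glutamine, buffered with 0.165 M MOPS to pH 7.0. Compounds in DMSO (≤2% final), twofold dilutions 500–0.48. Final inoculum 5 × 10³ ± 0.2 cfu mL⁻¹. Incubated at 35 °C; absorbance at 540 nm read at 24 and 48 h. MIC is 80% growth inhibition versus control; run twice in duplicate.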

[2] = system: Trichosporon beigelii; assay: Antifungal activity against Trichosporon beigelii 1188 after 24 hrs by microdilution method; type: functional; conditions: Trichosporon beigelii, 1188, 24 h; procedure, shortened: as §1
[3] = system: Candida albicans; assay: Antifungal activity against Candida albicans ATCC 90028 after 48 hrs by microdilution method; type: functional; conditions: ATCC 90028, 48 h; procedure, shortened: as §1
[4] = system: Pichia kudriavzevii; assay: Antifungal activity against Candida krusei E28 after 48 hrs by microdilution method; type: functional; conditions: E28, 48 h; procedure, shortened: as §1
[5] = system: Trichosporon beigelii; assay: Antifungal activity against Trichosporon beigelii 1188 after 48 hrs by microdilution method; type: functional; conditions: Trichosporon beigelii, 1188, 48 h; procedure, shortened: as §1
[6] = system: Candida tropicalis; assay: Antifungal activity against Candida tropicalis 156 after 48 hrs by microdilution method; type: functional; conditions: Candida tropicalis, 156, 48 h; procedure, shortened: as §1
[7] = system: Candida tropicalis; assay: Antifungal activity against Candida tropicalis 156 after 24 hrs by microdilution method; type: functional; conditions: Candida tropicalis, 156, 24 h; procedure, shortened: as §1
[8] = system: Lichtheimia corymbifera; assay: Antifungal activity against Absidia corymbifera 272 after 48 hrs by microdilution method; type: functional; conditions: Lichtheimia corymbifera, 272, 48 h
Procedure, shortened: (§2)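 Filamentous strains held on Sabouraud dextrose agar. NCCLS M27-A broth microdilution in RPMI 1640 with L-glutamine and 0.165 M MOPS, pH 7.0. DMSO diluent ≤2% final; twofold dilutions 500–0.48. Inoculum 5 × 10³ ± 0.2 cfu mL⁻¹ final.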

[9] = system: HL-60; assay: Cytostatic activity against human HL60 cells after 72 hrs by XTT assay; type: functional, cell-based
Procedure, shortened: (§3)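 Leukemia cells (L1210 ATCC CCL 219, CCRF-CEM ATCC CCL 119, HL-60 ATCC CCL 240) grown in 24-well plates in RPMI 1640 with fetal calf serum. Growth assessed 72 h after drug addition. Viability measured by XTT spectrophotometric assay; potency given as IC50.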

[10] = system: Pichia kudriavzevii; assay: Antifungal activity against Candida krusei E28 after 24 hrs by microdilution method; type: functional; conditions: E28, 24 h; procedure, shortened: as §1
[11] = system: HeLa S3; assay: Cytostatic activity against human HeLaS3 cells after 48 hrs by XTT assay; conditions: Homo sapiens, HeLa S3, 48 h; read-out: IC50
[12] = system: Candida albicans; assay: Antifungal activity against Candida albicans ATCC 90028 after 24 hrs by microdilution method; type: functional; conditions: ATCC 90028, 24 h; procedure, shortened: as §1
[13] = system: Trichophyton mentagrophytes; assay: Antifungal activity against Trichophyton mentagrophytes 445 after 72 hrs by microdilution method; type: functional; conditions: Trichophyton mentagrophytes, 445, 72 h
Procedure, shortened: (§4)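 Dermatophyte held on Sabouraud dextrose agar. M27-A microdilution in MOPS-buffered (0.165 M, pH 7.0) RPMI 1640 with L-glutamine. DMSO ≤2% final; twofold dilutions 500–0.48. Inoculum 5 × 10³ ± 0.2 cfu mL⁻¹ final. Incubated at 35 °C; MIC read visually at 72 and 120 h as 80% inhibition of control growth; determined twice in duplicate.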

[14] = system: Nakaseomyces glabratus; assay: Antifungal activity against Candida glabrata 20/I after 48 hrs by microdilution method; type: functional; procedure, shortened: as §1
[15] = system: L1210; assay: Cytostatic activity against mouse L1210 cells after 72 hrs by XTT assay; type: functional, cell-based; conditions: Mus musculus, L1210, 72 h; read-out: IC50; procedure, shortened: as §3
[16] = system: Candida albicans; assay: Antifungal activity against Candida albicans ATCC 44859 after 48 hrs by microdilution method; type: functional; conditions: ATCC 44859, 48 h; procedure, shortened: as §1
[17] = system: Aspergillus fumigatus; assay: Antifungal activity against Aspergillus fumigatus 231 after 48 hrs by microdilution method; type: functional; conditions: Aspergillus fumigatus, 231, 48 h; procedure, shortened: as §2
[18] = system: CCRF-CEM; assay: Cytostatic activity against human CCRF-CEM cells after 72 hrs by XTT assay; type: functional, cell-based; conditions: Homo sapiens, CCRF-CEM, 72 h; read-out: IC50; procedure, shortened: as §3
[19] = system: Clavispora lusitaniae; assay: Antifungal activity against Candida lusitaniae 2446/I after 48 hrs by microdilution method; type: functional; procedure, shortened: as §1
[20] = system: Clavispora lusitaniae; assay: Antifungal activity against Candida lusitaniae 2446/I after 24 hrs by microdilution method; type: functional; procedure, shortened: as §1
[21] = system: Aspergillus fumigatus; assay: Antifungal activity against Aspergillus fumigatus 231 after 24 hrs by microdilution method; type: functional; conditions: Aspergillus fumigatus, 231, 24 h; procedure, shortened: as §2
[22] = system: Candida parapsilosis; assay: Antifungal activity against Candida parapsilosis ATCC 22019 after 48 hrs by microdilution method; type: functional; conditions: Lodderomyces parapsilosis, ATCC 22019, 48 h; procedure, shortened: as §1
[23] = system: Pichia kudriavzevii; assay: Antifungal activity against Candida krusei ATCC 6258 after 48 hrs by microdilution method; type: functional; conditions: ATCC 6258, 48 h; procedure, shortened: as §1
[24] = system: Nakaseomyces glabratus; assay: Antifungal activity against Candida glabrata 20/I after 24 hrs by microdilution method; type: functional; procedure, shortened: as §1
[25] = system: Trichophyton mentagrophytes; assay: Antifungal activity against Trichophyton mentagrophytes 445 after 120 hrs by microdilution method; type: functional; conditions: Trichophyton mentagrophytes, 445, 120 h; procedure, shortened: as §4
[26] = system: Candida albicans; assay: Antifungal activity against Candida albicans ATCC 44859 after 24 hrs by microdilution method; type: functional; conditions: ATCC 44859, 24 h; procedure, shortened: as §1
[27] = system: Lichtheimia corymbifera; assay: Antifungal activity against Absidia corymbifera 272 after 24 hrs by microdilution method; type: functional; conditions: Lichtheimia corymbifera, 272, 24 h; procedure, shortened: as §2
[28] = system: Candida parapsilosis; assay: Antifungal activity against Candida parapsilosis ATCC 22019 after 24 hrs by microdilution method; type: functional; conditions: Lodderomyces parapsilosis, ATCC 22019, 24 h; procedure, shortened: as §1

MIC80 [1] [µM]	MIC80 [2] [µM]	MIC80 [3] [µM]	MIC80 [4] [µM]	MIC80 [5] [µM]	MIC80 [6] [µM]	MIC80 [7] [µM]	MIC80 [8] [µM]	MIC80 [10] [µM]	IC50 [11] [µM]	MIC80 [12] [µM]	MIC80 [13] [µM]	MIC80 [14] [µM]	IC50 [15] [µM]	MIC80 [16] [µM]	MIC80 [17] [µM]	IC50 [18] [µM]	MIC80 [19] [µM]	MIC80 [20] [µM]	MIC80 [21] [µM]	Compound	also measured
15.6 (≈ 6.08 µg/mL)	15.6 (≈ 6.08 µg/mL)	15.6 (≈ 6.08 µg/mL)	15.6 (≈ 6.08 µg/mL)	15.6 (≈ 6.08 µg/mL)	7.81 (≈ 3.04 µg/mL)	7.81 (≈ 3.04 µg/mL)	62.5 (≈ 24.3 µg/mL)	15.6 (≈ 6.08 µg/mL)	1.44	3.9 (≈ 1.52 µg/mL)	0.97 (≈ 0.378 µg/mL)	1.95 (≈ 0.759 µg/mL)	7.42	1.95 (≈ 0.759 µg/mL)	7.81 (≈ 3.04 µg/mL)	1.64	7.81 (≈ 3.04 µg/mL)	7.81 (≈ 3.04 µg/mL)	1.95 (≈ 0.759 µg/mL)	O=C1OC(COc2cccc(C(=O)O)c2)C=C1c1ccc(Br)cc1 (stereo unspecified)	IC50 ([9]; hl-60): Not Active; MIC80 [22]: 15.6 µM (≈ 6.08 µg/mL); MIC80 [23]: 15.6 µM (≈ 6.08 µg/mL); MIC80 [24]: 1.95 µM (≈ 0.759 µg/mL); MIC80 [25]: 1.95 µM (≈ 0.759 µg/mL); MIC80 [26]: 0.97 µM (≈ 0.378 µg/mL); MIC80 [27]: 62.5 µM (≈ 24.3 µg/mL); MIC80 [28]: 15.6 µM (≈ 6.08 µg/mL)
7.81 (≈ 3.04 µg/mL)	7.81 (≈ 3.04 µg/mL)	3.9 (≈ 1.52 µg/mL)	15.6 (≈ 6.08 µg/mL)	15.6 (≈ 6.08 µg/mL)	7.81 (≈ 3.04 µg/mL)	3.9 (≈ 1.52 µg/mL)	62.5 (≈ 24.3 µg/mL)	7.81 (≈ 3.04 µg/mL)	2.69	0.97 (≈ 0.378 µg/mL)	0.97 (≈ 0.378 µg/mL)	1.95 (≈ 0.759 µg/mL)	12.3	1.95 (≈ 0.759 µg/mL)	3.9 (≈ 1.52 µg/mL)	8.7	7.81 (≈ 3.04 µg/mL)	3.9 (≈ 1.52 µg/mL)	1.95 (≈ 0.759 µg/mL)	O=C1OC(COc2ccc(C(=O)O)cc2)C=C1c1ccc(Br)cc1 (stereo unspecified)	IC50 ([9]; Homo sapiens, HL-60, 72 h, read-out: IC50): 19.4 µM; MIC80 [22]: 15.6 µM (≈ 6.08 µg/mL); MIC80 [23]: 15.6 µM (≈ 6.08 µg/mL); MIC80 [24]: 0.97 µM (≈ 0.378 µg/mL); MIC80 [25]: 0.97 µM (≈ 0.378 µg/mL); MIC80 [26]: 0.48 µM (≈ 0.187 µg/mL); MIC80 [27]: 15.6 µM (≈ 6.08 µg/mL); MIC80 [28]: 7.81 µM (≈ 3.04 µg/mL)

Source: ChEMBL document CHEMBL1157589, “Antifungal 3,5-disubstituted furanones: From 5-acyloxymethyl to 5-alkylidene derivatives” (Bioorg Med Chem, 2010)
